# Measured values reported in ChEMBL document CHEMBL5661972, “In vitro biological activity of a novel small-molecule inhibitor of polo-like kinase 1” (Mol Cancer Ther, 2007).
# Calls of active or inactive are those of the source. No cut-off for these calls is given here.
# Columns and labels:
# NCI-H460 [1] = experiment: Induction of cell cycle arrest in human NCI-H460 cells assessed as accumulation of cells at G1 phase at 3 micromol/L incubated for 72 hrs by propidium iodide staining based flow cytometry analysis (reference value: 58.2 %); format: functional; conditions: dose 3 µmol/L, at 3 µM
# NHDF [2] = experiment: Induction of cell cycle arrest in human HDF cells assessed as accumulation of cells at G2-M phase at 1 micromol/L incubated for 48 hrs by propidium iodide staining based flow cytometry analysis (reference value: 14.3 %); format: toxicity; conditions: 1 µM, dose 1 µmol/L
# Outline: (§1)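 Cells seeded in six-well plates at densities that keep them in log growth (HDF 120,000, 60,000 or 30,000; H460 100,000, 50,000 or 25,000 per well for 24, 48 or 72 h). Treated with 1 or 3 μmol/L. Floating and adherent cells collected, ethanol-fixed, permeabilized with Triton X-100 and stained with propidium iodide. DNA content read by flow cytometry as % singlet cells.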
# [3] = Selectivity ratio of IC50 for cytotoxicity against human HDF cells to IC50 for antiproliferative activity against human A549 cells; format: toxicity, cell-based; conditions: HDF cells versus A549 cells, read-out: Ratio IC50
# NHDF [4] = experiment: Induction of cell cycle arrest in human HDF cells assessed as accumulation of cells at Sub-2N phase at 3 micromol/L incubated for 72 hrs by propidium iodide staining based flow cytometry analysis (reference value: 0.7 %); format: toxicity; conditions: 3 µM, dose 3 µmol/L; outline: as §1
# NHDF [5] = experiment: Induction of cell cycle arrest in human HDF cells assessed as accumulation of cells at G1 phase at 1 micromol/L incubated for 24 hrs by propidium iodide staining based flow cytometry analysis (reference value: 57.0 %); format: toxicity; conditions: 1 µM, dose 1 µmol/L; outline: as §1
# NHDF [6] = experiment: Induction of cell cycle arrest in human HDF cells assessed as accumulation of cells at >4N phase at 3 micromol/L incubated for 48 hrs by propidium iodide staining based flow cytometry analysis (reference value: 3.0 %); format: toxicity; conditions: 3 µM, dose 3 µmol/L; outline: as §1
# NHDF [7] = experiment: Induction of cell cycle arrest in human HDF cells assessed as accumulation of cells at Sub-2N phase at 1 micromol/L incubated for 24 hrs by propidium iodide staining based flow cytometry analysis (reference value: 0.2 %); format: toxicity; conditions: 1 µM, dose 1 µmol/L; outline: as §1
# [8] = Selectivity ratio of IC50 for cytotoxicity against human HDF cells to IC50 for antiproliferative activity against human MCF7 cells; format: toxicity, cell-based; conditions: HDF cells versus MCF7 cells, read-out: Ratio IC50
# NHDF [9] = experiment: Induction of cell cycle arrest in human HDF cells assessed as accumulation of cells at G1 phase at 3 micromol/L incubated for 48 hrs by propidium iodide staining based flow cytometry analysis (reference value: 72.8 %); format: toxicity; conditions: 3 µM, dose 3 µmol/L; outline: as §1
# NHDF [10] = experiment: Induction of cell cycle arrest in human HDF cells assessed as accumulation of cells at S phase at 1 micromol/L incubated for 48 hrs by propidium iodide staining based flow cytometry analysis (reference value: 4.7 %); format: toxicity; conditions: 1 µM, dose 1 µmol/L; outline: as §1
# NCI-H460 [11] = experiment: Induction of cell cycle arrest in human NCI-H460 cells assessed as accumulation of cells at G2-M phase at 1 micromol/L incubated for 48 hrs by propidium iodide staining based flow cytometry analysis (reference value: 22.5 %); format: functional; conditions: dose 1 µmol/L, at 1 µM
# [12] = Selectivity ratio of IC50 for cytotoxicity against human HDF cells to IC50 for antiproliferative activity against human NCI-N87 cells; format: toxicity, cell-based; conditions: HDF cells versus NCI-N87 cells, read-out: Ratio IC50
# NHDF [13] = experiment: Induction of cell cycle arrest in human HDF cells assessed as accumulation of cells at G2-M phase at 1 micromol/L incubated for 72 hrs by propidium iodide staining based flow cytometry analysis (reference value: 8.2 %); format: toxicity; conditions: 1 µM, dose 1 µmol/L; outline: as §1
# NCI-H460 [14] = experiment: Induction of cell cycle arrest in human NCI-H460 cells assessed as accumulation of cells at G2-M phase at 3 micromol/L incubated for 72 hrs by propidium iodide staining based flow cytometry analysis (reference value: 18.2 %); format: functional; conditions: dose 3 µmol/L
# BT-474 = experiment: Antiproliferative activity against human BT-474 cells assessed as inhibition of cell growth; format: functional, cell-based
# NCI-H460 [15] = experiment: Induction of apoptosis in human NCI-H460 cells assessed as PARP cleavage at 5 micromol/L incubated for 22 to 72 hrs by Western blotting analysis; format: functional, cell-based; conditions: dose 5.0 µmol/L, time 22-72 hrs
# Outline: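 H460 cells seeded at 320,000 per well in six-well plates and given 5 μmol/L for 22, 30, 46, 55 and 72 h. Lysed in caspase assay buffer, run on 4–12% Bis-Tris gels and immunoblotted with an anti-PARP antibody that detects both the 116-kDa intact protein and the 85-kDa fragment.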
# CDK1/Cyclin A = CDK1/Cyclin A (Homo sapiens, UniProt P06493); experiment: Inhibition of CDK1/cyclin A (unknown origin); format: protein-complex assay
# MES-SA [16] = experiment: Antiproliferative activity against human MES-SA cells assessed as inhibition of cell growth; format: functional, cell-based
# Outline: (§2)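 Cells grown 3 days in 96-well plates, seeded so vehicle controls stay in log growth (MES-SA/DX5 7,000, MES-SA 6,000, HDF 5,000 per well). Exposed to 3-fold dilutions, 30–0.00152 μmol/L, in medium with 5% FBS, 50 μg/mL gentamicin and 0.3% (v/v) DMSO. HDF medium was low-glucose DMEM; MES-SA lines used McCoy's 5A.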
# NCI-H460 [17] = experiment: Induction of cell cycle arrest in human NCI-H460 cells assessed as accumulation of cells at Sub-2N phase at 3 micromol/L incubated for 72 hrs by propidium iodide staining based flow cytometry analysis (reference value: 2.1 %); format: functional; conditions: dose 3 µmol/L, at 3 µM
# [18] = molecular target: Mitogen-activated protein kinase 11 (Homo sapiens, UniProt Q15759); experiment: Inhibition of p38beta (unknown origin)
# NCI-H460 [19] = experiment: Induction of cell cycle arrest in human NCI-H460 cells assessed as accumulation of cells at S phase at 1 micromol/L incubated for 24 hrs by propidium iodide staining based flow cytometry analysis (reference value: 23.2 %); format: functional; conditions: dose 1 µmol/L, at 1 µM
# MES-SA [20] = experiment: Antiproliferative activity against DX5 resistant human MES-SA cells assessed as inhibition of cell growth; format: functional, cell-based; outline: as §2
# NCI-H460 [21] = experiment: Induction of cell cycle arrest in human NCI-H460 cells assessed as accumulation of cells at S phase at 3 micromol/L incubated for 72 hrs by propidium iodide staining based flow cytometry analysis (reference value: 17.8 %); format: functional; conditions: dose 3 µmol/L, at 3 µM
# NHDF [22] = experiment: Induction of cell cycle arrest in human HDF cells assessed as accumulation of cells at S phase at 3 micromol/L incubated for 48 hrs by propidium iodide staining based flow cytometry analysis (reference value: 4.7 %); format: toxicity; conditions: 3 µM, dose 3 µmol/L; outline: as §1
# NCI-H460 [23] = experiment: Induction of cell cycle arrest in human NCI-H460 cells assessed as accumulation of cells at G1 phase at 1 micromol/L incubated for 48 hrs by propidium iodide staining based flow cytometry analysis (reference value: 50.9 %); format: functional; conditions: dose 1 µmol/L, at 1 µM; outline: as §1
# [24] = Selectivity ratio of IC50 for cytotoxicity against human HDF cells to IC50 for antiproliferative activity against human RKO cells; format: toxicity, cell-based; conditions: HDF cells versus RKO cells, read-out: Ratio IC50
# NHDF [25] = experiment: Induction of cell cycle arrest in human HDF cells assessed as accumulation of cells at >4N phase at 1 micromol/L incubated for 24 hrs by propidium iodide staining based flow cytometry analysis (reference value: 2.4 %); format: toxicity; conditions: 1 µM, dose 1 µmol/L; outline: as §1
# NHDF [26] = experiment: Induction of cell cycle arrest in human HDF cells assessed as accumulation of cells at S phase at 1 micromol/L incubated for 72 hrs by propidium iodide staining based flow cytometry analysis (reference value: 3.6 %); format: toxicity; conditions: 1 µM, dose 1 µmol/L; outline: as §1
# Sequence of CDK1/Cyclin A (P06493 whole entry): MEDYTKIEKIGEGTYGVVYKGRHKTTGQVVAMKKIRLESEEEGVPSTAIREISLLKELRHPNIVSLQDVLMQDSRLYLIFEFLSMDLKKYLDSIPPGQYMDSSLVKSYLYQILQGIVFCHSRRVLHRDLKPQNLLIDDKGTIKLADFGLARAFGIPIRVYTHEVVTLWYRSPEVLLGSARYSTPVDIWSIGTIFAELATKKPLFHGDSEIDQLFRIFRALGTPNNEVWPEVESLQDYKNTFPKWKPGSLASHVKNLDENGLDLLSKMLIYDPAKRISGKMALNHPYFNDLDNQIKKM
# Sequence of CDK1/Cyclin A (P20248 whole entry, further chain): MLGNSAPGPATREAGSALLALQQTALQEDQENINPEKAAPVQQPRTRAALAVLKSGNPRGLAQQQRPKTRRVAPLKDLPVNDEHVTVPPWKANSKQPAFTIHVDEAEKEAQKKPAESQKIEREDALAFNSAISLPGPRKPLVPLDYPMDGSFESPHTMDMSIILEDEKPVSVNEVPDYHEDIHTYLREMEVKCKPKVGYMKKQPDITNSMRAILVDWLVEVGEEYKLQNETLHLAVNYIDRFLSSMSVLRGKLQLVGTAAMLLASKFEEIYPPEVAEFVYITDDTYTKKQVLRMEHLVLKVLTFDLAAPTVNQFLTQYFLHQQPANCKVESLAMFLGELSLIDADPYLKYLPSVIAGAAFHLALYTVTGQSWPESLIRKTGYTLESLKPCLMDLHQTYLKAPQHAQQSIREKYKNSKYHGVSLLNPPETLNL
# Sequence of Mitogen-activated protein kinase 11 (Q15759 whole entry): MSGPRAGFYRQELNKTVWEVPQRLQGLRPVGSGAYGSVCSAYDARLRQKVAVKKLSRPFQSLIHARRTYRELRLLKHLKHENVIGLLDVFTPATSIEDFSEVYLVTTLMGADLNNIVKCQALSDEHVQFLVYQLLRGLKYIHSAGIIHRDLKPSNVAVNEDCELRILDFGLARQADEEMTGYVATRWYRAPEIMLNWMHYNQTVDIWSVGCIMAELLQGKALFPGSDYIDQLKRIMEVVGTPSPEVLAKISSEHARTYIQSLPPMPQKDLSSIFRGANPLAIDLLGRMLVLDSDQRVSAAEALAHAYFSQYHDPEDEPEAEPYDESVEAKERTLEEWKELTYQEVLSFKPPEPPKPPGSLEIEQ
structure (smiles),measurement,setting,value
COc1cc2ncn(-c3cc(OCc4ccccc4C(F)(F)F)c(C(N)=O)s3)c2cc1OC [GW843682X],Activity,NCI-H460 [1],3.7%
same,Activity,NHDF [2],27%
same,selectivity ratio,[3],> 10
same,Activity,NHDF [4],9.1%
same,Activity,NHDF [5],54.2%
same,Activity,NHDF [6],11.2%
same,Activity,NHDF [7],0.3%
same,selectivity ratio,[8],> 10
same,Activity,NHDF [9],11.3%
same,Activity,NHDF [10],7.4%
same,Activity,NCI-H460 [11],11.2%
same,selectivity ratio,[12],> 10
same,Activity,NHDF [13],21.6%
same,Activity,NCI-H460 [14],4.7%
same,IC50,BT-474,570 nM
same,Activity,NCI-H460 [15],Active
same,IC50,CDK1/Cyclin A,> 10000 nM
same,IC50,MES-SA [16],210 nM
same,Activity,NCI-H460 [17],30%
same,IC50,[18],> 10000 nM
same,Activity,NCI-H460 [19],18.2%
same,IC50,MES-SA [20],210 nM
same,Activity,NCI-H460 [21],3.6%
same,Activity,NHDF [22],5.9%
same,Activity,NCI-H460 [23],8.9%
same,selectivity ratio,[24],> 10
same,Activity,NHDF [25],3.5%
same,Activity,NHDF [26],6.7%
